Assay results collected from several papers.
Target: G protein-coupled receptor kinase 3 (GRK3, Homo sapiens, UniProt P35626)
One construct used (P35626 1-688): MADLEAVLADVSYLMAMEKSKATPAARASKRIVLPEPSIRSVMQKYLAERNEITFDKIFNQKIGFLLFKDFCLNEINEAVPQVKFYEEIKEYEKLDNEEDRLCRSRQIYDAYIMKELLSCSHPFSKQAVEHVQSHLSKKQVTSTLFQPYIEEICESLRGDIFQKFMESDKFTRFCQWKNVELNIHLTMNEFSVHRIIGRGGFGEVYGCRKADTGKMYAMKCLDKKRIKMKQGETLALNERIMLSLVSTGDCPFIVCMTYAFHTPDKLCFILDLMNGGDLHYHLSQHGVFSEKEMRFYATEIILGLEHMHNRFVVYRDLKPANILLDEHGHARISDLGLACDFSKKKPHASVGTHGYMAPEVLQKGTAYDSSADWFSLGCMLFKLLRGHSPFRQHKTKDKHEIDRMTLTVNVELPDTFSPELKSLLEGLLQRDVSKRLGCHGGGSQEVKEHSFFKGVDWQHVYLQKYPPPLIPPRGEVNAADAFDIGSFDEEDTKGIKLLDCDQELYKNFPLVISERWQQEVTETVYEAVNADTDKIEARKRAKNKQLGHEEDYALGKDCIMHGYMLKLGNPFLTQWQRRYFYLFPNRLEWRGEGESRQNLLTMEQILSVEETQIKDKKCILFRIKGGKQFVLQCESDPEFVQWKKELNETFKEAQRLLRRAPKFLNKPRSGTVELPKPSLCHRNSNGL

With C[C@@H](c1ccc(-n2cnc3c(N)ncnc32)cc1)N1CCc2nn(C)c(Cc3ccccc3)c2C1=O the remaining binding was 87% (binding; competition with immobilised ligand; 0.1 µM).
The remaining binding of CNC(=O)[C@@H]1CC[C@@H](n2c(-c3ccc4cnccc4c3)nc3ccc(C(=O)NCc4cccc(C(N)=O)c4)cc32)C1 is reported as 68% (binding; competition with immobilised ligand; 1 µM).
For O=C1CCc2cc(Nc3cc(OC4CCOCC4)c([N+](=O)[O-])cc3Cl)ccc2N1, the remaining binding was 100% (cell-free assay; competition with immobilised ligand; 1 µM).
For COc1cnc(Nc2cccc(S(N)(=O)=O)c2)nc1N1CCN(c2ccccc2)CC1, the remaining binding was 72% (binding; competition with immobilised ligand; 1 µM).
With c1cncc(-c2cccc(Nc3nccc(NC4CCCCC4)n3)c2)c1 the remaining binding was 99% (binding; competition with immobilised ligand; 10 µM).
With O=C(c1ccc(Nc2nccc(-c3cc4ccccc4s3)n2)cc1)N1CCC(N2CCCC2)CC1 the remaining binding was 64% (binding; competition with immobilised ligand; 1 µM).
With Cc1nc(N2CC[C@@H](O)C2)ncc1-c1cc(C(F)(F)F)cc2[nH]ncc12 the remaining binding was 87% (binding; competition with immobilised ligand; 1 µM).
With O=C(c1ccc(Nc2ncc(Cl)c(-c3ccc(Cl)s3)n2)cc1)N1CCC(N2CCCC2)CC1 the remaining binding was 46% (binding; competition with immobilised ligand; 1 µM).
With O=C(NCC1CCOCC1)c1n[nH]cc1NC(=O)c1c(F)cccc1F the remaining binding was 44% (binding; competition with immobilised ligand; 1 µM).
For CN(CCCC(F)(F)F)c1nccc(-c2cnn3ncccc23)n1, the remaining binding was 100% (binding; 1 µM).
With Nc1ncc2c(n1)-c1c([nH]c3ccc(C#CC4CC4)cc13)CCCC2 the remaining binding was 97% (binding; competition with immobilised ligand; 1 µM).
With c1cnn2ncc(-c3ccnc(N4CCC45COC5)n3)c2c1 the remaining binding was 29% (binding; 1 µM).
With NS(=O)(=O)c1cc(NC(=O)C2(c3ccccc3Cl)CC2)ccc1Oc1cccc(Cl)c1 the remaining binding was 100% (cell-free assay; competition with immobilised ligand; 1 µM).
COc1ccnn2ncc(-c3ccnc(N(C)C)n3)c12 gave a remaining binding of 57% (binding; 1 µM).
The remaining binding of Nc1cnc(N2CCc3cc(S(=O)(=O)Nc4c(F)cc(Cl)cc4F)cc(N4CCCC4=O)c32)nc1 is reported as 100% (cell-free assay; competition with immobilised ligand; 1 µM).
CN(C)c1nccc(-c2cnn3ncccc23)n1 has a remaining binding of 89% (binding; 1 µM).
O=C(NCCCN1CCOCC1)c1ccc(Nc2nccc(-c3cc4ccccc4s3)n2)cc1 gave a remaining binding of 88% (binding; competition with immobilised ligand; 1 µM).
C[C@@H]1CCN(c2nccc(-c3cnn4ncccc34)n2)C1 gave a remaining binding of 56% (binding; 1 µM).
C[C@@H](c1cccc(C#N)c1)n1cc(Cl)cc(C(N)=O)c1=N gave a remaining binding of 81% (cell-free assay; competition with immobilised ligand; 1 µM).
Cc1cnn2ncc(-c3ccnc(N(C)C)n3)c2c1 gave a remaining binding of 67% (binding; 1 µM).
O=C(Nc1cnc(Oc2ccc(F)cc2)nc1)N1CCc2ncccc2[C@@H]1c1ccc(F)cc1 has a remaining binding of 96% (cell-free assay; competition with immobilised ligand; 1 µM).
